Experimental data published in ChEMBL document CHEMBL3351487, “Synthesis, molecular docking and anti-mycobacterial evaluation of new imidazo[1,2-a]pyridine-2-carboxamide derivatives” (Eur J Med Chem, 2015).
Converted amounts (≈) assume the structure as drawn.

What was measured:
[1] = test system: Mycobacterium tuberculosis; test: Antimycobacterial activity against Mycobacterium tuberculosis H37Rv ATCC 27294 after 7 days by MABA method; assay type: functional; settings: H37Rv ATCC 27294, 168 h
Summary of the method: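 Inoculum from fresh LJ culture resuspended in 7H9-S (7H9 broth, 0.1% casitone, 0.5% glycerol, OADC), adjusted to McFarland No. 1 and diluted 1:20. Drug stocks diluted in 7H9-S to four-fold the highest final concentration. Plates sealed and incubated at 37 °C in normal atmosphere for 7 days, then alamar blue added.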

[2] = Cytotoxicity against HEK293T cells assessed as inhibition of cell growth at 50 ug/mL after 72 hrs by MTT assay; assay type: cell-based, HEK-293T; settings: human, read-out: GI
Summary of the method: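 HEK-293T cells exposed to each compound at one concentration (50) for 72 h. Viability was read from cellular conversion of MTT to formazan using a non-radioactive cell proliferation kit, and the result is given as percentage inhibition of cells.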

| SMILES | MIC [1] | inhibition at 72 h, 50 ug/mL [2] | MIC50 [1] |
| --- | --- | --- | --- |
| Cn1cc(-c2ccc3nc(C(=O)NCc4ccco4)cn3c2)cn1 | > 50 µg/mL | – | – |
| COc1ccccc1-c1ccc2nc(C(=O)NCc3ccncc3)cn2c1 | 12.5 µg/mL (≈ 34.9 µM) | 31.6% | – |
| NNC(=O)c1ccncc1 [ISONIAZID] | 0.36 µg/mL (≈ 2.63 µM) | – | – |
| CCc1nc2ccc(Cl)cn2c1C(=O)NCc1ccc(N2CCC(c3ccc(OC(F)(F)F)cc3)CC2)cc1 [TELACEBEC] | – | – | 2.7 nM (≈ 1.5 ng/mL) |
| O=C(NC1CC1)c1cn2cc(-c3cnn(CCN4CCOCC4)c3)ccc2n1 | 25 µg/mL (≈ 65.7 µM) | 29.1% | – |
| O=C(NCc1ccncc1)c1cn2cc(-c3ccc(Cl)cc3)ccc2n1 | 6.25 µg/mL (≈ 17.2 µM) | 26.1% | – |
| Cn1cc(-c2ccc3nc(C(=O)NCc4ccc5c(c4)OCO5)cn3c2)cn1 | 6.25 µg/mL (≈ 16.6 µM) | 25.6% | – |
| Nc1ncccc1-c1ccc2nc(C(=O)NCc3ccc(F)cc3)cn2c1 | 25 µg/mL (≈ 69.2 µM) | 40.8% | – |
| O=C(NC1CCOCC1)c1cn2cc(-c3cnn(CCN4CCOCC4)c3)ccc2n1 | 6.25 µg/mL (≈ 14.7 µM) | 30.1% | – |
| O=C(NCc1ccc(C(F)(F)F)cc1)c1cn2cc(-c3cnn(CCN4CCOCC4)c3)ccc2n1 | 12.5 µg/mL (≈ 25.1 µM) | 22.2% | – |
| O=C(NCc1ccc(F)cc1)c1cn2cc(-c3cccc4ncccc34)ccc2n1 | 25 µg/mL (≈ 63.1 µM) | 28.1% | – |
| CN1CCN(C(=O)c2ccc(-c3ccc4nc(C(=O)NCc5ccco5)cn4c3)cc2)CC1 | 25 µg/mL (≈ 56.4 µM) | 30.1% | – |
| O=C(NCc1ccco1)c1cn2cc(-c3cccc4ncccc34)ccc2n1 | 25 µg/mL (≈ 67.9 µM) | 24.8% | – |
| Nc1ncccc1-c1ccc2nc(C(=O)NCc3ccco3)cn2c1 | 25 µg/mL (≈ 75 µM) | 26.1% | – |
| O=C(NCc1ccc(C(F)(F)F)cc1)c1cn2cc(-c3cccc4ncccc34)ccc2n1 | 25 µg/mL (≈ 56 µM) | 37.8% | – |
| CO[C@H]1/C=C/O[C@@]2(C)Oc3c(C)c(O)c4c(O)c(c(/C=N/N5CCN(C)CC5)c(O)c4c3C2=O)NC(=O)/C(C)=C\C=C\[C@H](C)[C@H](O)[C@@H](C)[C@@H](O)[C@@H](C)[C@H](OC(C)=O)[C@@H]1C [RIFAMPIN] | 0.02 µg/mL (≈ 0.0243 µM) | – | – |
| O=C(NCc1ccco1)c1cn2cc(-c3cnn(CCN4CCOCC4)c3)ccc2n1 | 12.5 µg/mL (≈ 29.7 µM) | 34.1% | – |
| O=C(O)CCc1ccc(-c2ccc3nc(C(=O)NCc4ccc(F)cc4)cn3c2)cc1 | > 50 µg/mL | – | – |
| Cn1cc(-c2ccc3nc(C(=O)NCc4ccc(F)cc4)cn3c2)cn1 | 25 µg/mL (≈ 71.6 µM) | 36.1% | – |
